What was measured:
MT2 = test: Antiviral activity by measuring its effect on the accumulation of viral RNA transcripts on infection of MT-2 cells with HIV-1 RF.; format: functional; conditions: Homo sapiens
Method in brief: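 Viral RNA transcript accumulation read 3 days after HIV-1 RF infection of MT-2 cells. IC90 is the concentration cutting viral RNA by 90% versus an untreated infected culture. TC50 came from MTT dye reduction in uninfected MT-2 cultures grown 3 days with compound.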

[1] = biological target: Human immunodeficiency virus type 1 protease (Human immunodeficiency virus 1, UniProt Q72874); test: Inhibition constant of HIV protease inhibitors
Method in brief: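 HIV protease (HIVPR) inhibition constant was determined by monitoring cleavage of a fluorescent peptide substrate, with products separated and quantified by HPLC.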

[2] = The maximum plasma concentration (Cmax) is the observed peak plasma concentration after an oral dose on rat.; format: ADME, organism-based; design: route oral
Method in brief: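 Rats dosed orally in groups at 10 mg/kg, in a formulation of propylene glycol, poly(ethylene glycol) 400 and water. Cmax is the observed peak plasma concentration after the oral dose.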

Row | Cmax [2] [nM] | SMILES | IC90 (MT2) [nM] | Ki [1] [nM]
1 |  | N=C(NO)c1cccc(CN2C(=O)N(Cc3cccc(C(=N)NO)c3)[C@H](Cc3ccc(F)cc3)[C@H](O)[C@H]2CCc2ccc(F)cc2)c1 | 49 | 0.02
2 | 810 | O=C1N(Cc2cccc(O)c2)[C@H](Cc2ccccc2)[C@H](O)[C@@H](O)[C@@H](Cc2ccccc2)N1Cc1cccc(O)c1 | 54 | 
3 |  | NC(=O)c1cccc(CN2C(=O)N(Cc3cccc(C(N)=O)c3)[C@H](Cc3ccccc3)[C@H](O)[C@H]2CCc2ccccc2)c1 |  | 0.09
4 |  | NC(=O)c1cccc(CN2C(=O)N(Cc3cccc(C(N)=O)c3)[C@H](Cc3ccc(F)cc3)[C@H](O)[C@H]2CCc2ccc(F)cc2)c1 | 35 | 0.31
5 |  | CNc1cccc(CN2C(=O)N(Cc3cccc(NC)c3)[C@H](Cc3ccccc3)[C@H](O)[C@H]2CCc2ccccc2)c1 | 328 | 
6 | 830 | O=C1N(Cc2cccc(CO)c2)[C@H](Cc2ccccc2)[C@H](O)[C@@H](O)[C@@H](Cc2ccccc2)N1Cc1cccc(CO)c1 | 38 | 
7 |  | N#Cc1cc(CN2C(=O)N(Cc3ccc(F)c(C#N)c3)[C@H](Cc3ccccc3)[C@H](O)[C@H]2CCc2ccccc2)ccc1F |  | 230
8 |  | Nc1cc(CN2C(=O)N(Cc3ccc(F)c(N)c3)[C@H](Cc3ccccc3)[C@H](O)[C@H]2CCc2ccccc2)ccc1F | 36 | 
9 |  | O=C(Nc1nccs1)c1cccc(CN2C(=O)N(Cc3cccc(C(=O)Nc4nccs4)c3)[C@H](Cc3ccccc3)[C@H](O)[C@H]2CCc2ccccc2)c1 | 31 | 0.03
10 |  | Cc1ccc(NC(=O)c2cccc(CN3C(=O)N(Cc4cccc(C(=O)Nc5ccc(C)cn5)c4)[C@H](Cc4ccccc4)[C@H](O)[C@H]3CCc3ccccc3)c2)nc1 | 26 | 0.08
11 |  | Nc1cccc(CN2C(=O)N[C@H](CCc3ccccc3)[C@@H](O)[C@H]2Cc2ccccc2)c1 | 4330 | 6.2
12 |  | N#Cc1cc(CN2C(=O)N(Cc3ccccc3)[C@H](CCc3ccccc3)[C@@H](O)[C@H]2Cc2ccccc2)ccc1F |  | 40
13 |  | O=C(O)c1cccc(CN2C(=O)N(Cc3cccc(C(=O)O)c3)[C@H](Cc3ccccc3)[C@H](O)[C@H]2CCc2ccccc2)c1 |  | 0.87
14 |  | N#Cc1cc(CN2C(=O)N[C@H](CCc3ccccc3)[C@@H](O)[C@H]2Cc2ccccc2)ccc1F |  | 110
15 |  | N/C(=N\O)c1cccc(CN2C(=O)N(CC3CC3)[C@H](CCc3ccccc3)[C@@H](O)[C@H]2Cc2ccccc2)c1 | 36 | 0.48
16 |  | [N-]=[N+]=N[C@@H](Cc1ccccc1)[C@@H]1[C@@H](O)[C@@H](Cc2ccccc2)N(Cc2ccc3ccccc3c2)C(=O)N1Cc1ccc2ccccc2c1 |  | 330
17 |  | NC(=O)c1cccc(CN2C(=O)N(Cc3cccc(C(N)=O)c3)[C@H](Cc3ccc(F)c(F)c3)[C@H](O)[C@H]2CCc2ccc(F)c(F)c2)c1 | 90 | 0.15
18 |  | Nc1cccc(CN2C(=O)N[C@H](Cc3ccccc3)[C@H](O)[C@H]2CCc2ccccc2)c1 |  | 157
19 |  | O=C1[C@@H](CCc2ccccc2)N(Cc2ccccc2)C(=O)N(Cc2ccccc2)[C@@H]1Cc1ccccc1 |  | 1500
20 |  | N#Cc1cccc(CN2C(=O)N3C(Cc4ccccc4)[C@@H]3[C@@H](O)[C@H]2Cc2ccccc2)c1 (some centres undefined) |  | 2400
21 |  | N#Cc1cccc(CN2C(=O)N(Cc3cccc(N)c3)[C@H](Cc3ccccc3)[C@H](O)[C@H]2CCc2ccccc2)c1 | 565 | 1.6

Row | Cmax [2] [nM] | SMILES | IC90 (MT2) [nM] | Ki [1] [nM]
22 | 500 | CC(=O)c1cccc(CN2C(=O)N(Cc3cccc(C(C)=O)c3)[C@H](Cc3ccccc3)[C@H](O)[C@@H](O)[C@H]2Cc2ccccc2)c1 |  | 
23 | 120 | O=C1N(Cc2cccc(O)c2)[C@H](CCc2ccccc2)[C@@H](O)[C@@H](Cc2ccccc2)N1Cc1cccc(O)c1 | 115 | 
24 |  | NC(=O)c1cc(CN2C(=O)N(Cc3ccc(F)c(C(N)=O)c3)[C@H](Cc3ccccc3)[C@H](O)[C@H]2CCc2ccccc2)ccc1F | 490 | 
25 |  | N#Cc1cc(CN2C(=O)N(Cc3ccccc3)[C@H](Cc3ccccc3)[C@H](O)[C@H]2CCc2ccccc2)ccc1F |  | 33
26 |  | Cc1n[nH]c2ccc(CN3C(=O)N(Cc4cccc(N)c4)[C@H](Cc4ccccc4)[C@H](O)[C@H]3CCc3ccccc3)cc12 | 32 | 0.13
27 |  | Cc1n[nH]c2ccc(CN3C(=O)N(Cc4ccc5[nH]nc(C)c5c4)[C@H](Cc4ccccc4)[C@H](O)[C@H]3CCc3ccccc3)cc12 | 18 | 0.1
28 |  | NC(=O)c1cccc(CN2C(=O)N(Cc3cccc(N)c3)[C@H](Cc3ccccc3)[C@H](O)[C@H]2CCc2ccccc2)c1 | 24 | 0.06
29 |  | Nc1cccc(CN2C(=O)N(Cc3ccc4[nH]ncc4c3)[C@H](Cc3ccccc3)[C@H](O)[C@H]2CCc2ccccc2)c1 | 13 | 0.08
30 |  | O=C1N(CC2CC2)[C@H]([C@@H](O)Cc2ccccc2)[C@@H](O)[C@@H](Cc2ccccc2)N1CC1CC1 |  | 410
31 |  | O=C1N[C@H](Cc2ccccc2)[C@H](O)[C@H]2C(Cc3ccccc3)N12 (some centres undefined) |  | 3000
32 |  | Nc1[nH]nc2ccc(CN3C(=O)N(Cc4ccc5n[nH]c(N)c5c4)[C@H](Cc4ccccc4)[C@H](O)[C@H]3CCc3ccccc3)cc12 | 383 | 0.03
33 |  | O=C1N(Cc2ccccc2)C[C@@H](O)[C@@H](Cc2ccccc2)N1Cc1ccccc1 |  | 2400
34 |  | Nc1[nH]nc2ccc(CN3C(=O)N[C@H](CCc4ccccc4)[C@@H](O)[C@H]3Cc3ccccc3)cc12 | 549 | 0.38
35 |  | Nc1[nH]nc2ccc(CN3C(=O)N(Cc4ccccc4)[C@H](CCc4ccccc4)[C@@H](O)[C@H]3Cc3ccccc3)cc12 | 126 | 0.28
36 |  | N=C(NO)c1cc(CN2C(=O)N(Cc3ccc(F)c(C(=N)NO)c3)[C@H](Cc3ccccc3)[C@H](O)[C@H]2CCc2ccccc2)ccc1F | 51 | 0.06
37 |  | O=C1N(CC2CC2)[C@H](CCc2ccccc2)[C@@H](O)[C@@H](Cc2ccccc2)N1CC1CC1 |  | 9.8
38 |  | N=C(NO)c1cccc(CN2C(=O)N(Cc3cccc(C(=N)NO)c3)[C@H](Cc3ccc(F)c(F)c3)[C@H](O)[C@H]2CCc2ccc(F)c(F)c2)c1 | 117 | 0.01
39 |  | O=C1N[C@H](CCc2ccccc2)[C@@H](O)[C@@H](Cc2ccccc2)N1Cc1cccc(O)c1 | 4800 | 2.6
40 |  | O=C1N(Cc2cccc(CO)c2)[C@H]([C@@H](Br)Cc2ccccc2)[C@@H](O)[C@@H](Cc2ccccc2)N1Cc1cccc(CO)c1 | 2100 | 11
41 |  | N#Cc1cccc(CN2C(=O)N(Cc3cccc(C#N)c3)[C@H](Cc3ccc(F)cc3)[C@H](O)[C@H]2CCc2ccc(F)cc2)c1 | 1560 | 14
42 |  | O=C1N[C@H](CCc2ccccc2)[C@@H](O)[C@@H](Cc2ccccc2)N1Cc1ccc2[nH]ncc2c1 | 590 | 1.2

Row | Cmax [2] [nM] | SMILES | IC90 (MT2) [nM] | Ki [1] [nM]
43 |  | Nc1cccc(CN2C(=O)N(Cc3ccc4[nH]ncc4c3)[C@H](CCc3ccccc3)[C@@H](O)[C@H]2Cc2ccccc2)c1 | 16 | 0.1
44 |  | O=C1N[C@H](Cc2ccccc2)[C@H](O)[C@@H](CCc2ccccc2)N1Cc1ccc2[nH]ncc2c1 |  | 44
45 |  | N#Cc1cccc(CN2C(=O)N[C@H](CCc3ccccc3)[C@@H](O)[C@H]2Cc2ccccc2)c1 |  | 15
46 |  | NC(=O)c1cc(CN2C(=O)N[C@H](CCc3ccccc3)[C@@H](O)[C@H]2Cc2ccccc2)ccc1F |  | 14
47 |  | O=C1N(Cc2ccccc2)[C@H](/C=C/c2ccccc2)[C@@H](O)[C@@H](Cc2ccccc2)N1Cc1ccccc1 |  | 460
48 |  | NC(=O)c1cccc(CN2C(=O)N3C(Cc4ccccc4)[C@@H]3[C@@H](O)[C@H]2Cc2ccccc2)c1 (some centres undefined) |  | 320
49 |  | NC(=O)c1cccc(CN2C(=O)N[C@H](CCc3ccccc3)[C@@H](O)[C@H]2Cc2ccccc2)c1 |  | 5.6
50 | 70 | O=C1N(Cc2cccc(-c3cc[nH]n3)c2)[C@H](Cc2ccccc2)[C@H](O)[C@@H](O)[C@@H](Cc2ccccc2)N1Cc1cccc(-c2cc[nH]n2)c1 |  | 
51 |  | N#Cc1cccc(CN2C(=O)N(Cc3cccc(C#N)c3)[C@H](Cc3ccccc3)[C@H](O)[C@H]2CCc2ccccc2)c1 | 1600 | 
52 |  | N/C(=N\O)c1cccc(CN2C(=O)N3C(Cc4ccccc4)[C@@H]3[C@@H](O)[C@H]2Cc2ccccc2)c1 (some centres undefined) |  | 12
53 |  | Nc1ccc(CN2C(=O)N(Cc3ccc(N)c(F)c3)[C@H](Cc3ccccc3)[C@H](O)[C@H]2CCc2ccccc2)cc1F | 539 | 
54 |  | O=C1N(Cc2ccccc2)[C@H]([C@@H](Br)Cc2ccccc2)[C@@H](O)[C@@H](Cc2ccccc2)N1Cc1ccccc1 |  | 185
55 |  | O=C1N(Cc2ccccc2)[C@H](CCc2ccccc2)[C@@H](O)[C@@H](Cc2ccccc2)N1Cc1ccccc1 | 2800 | 
56 |  | O=C1N(Cc2ccc3c[nH]nc3c2)[C@H](CCc2ccccc2)[C@@H](O)[C@@H](Cc2ccccc2)N1Cc1ccc2c[nH]nc2c1 | 32 | 0.06
57 |  | N/C(=N\O)c1cccc(CN2C(=O)N(Cc3cccc(N)c3)[C@H](Cc3ccccc3)[C@H](O)[C@H]2CCc2ccccc2)c1 | 17 | 0.02
58 |  | N/C(=N\O)c1cc(CN2C(=O)N[C@H](CCc3ccccc3)[C@@H](O)[C@H]2Cc2ccccc2)ccc1F | 3780 | 1.4
59 |  | Nc1[nH]nc2ccc(CN3C(=O)N(Cc4ccccc4)[C@H](Cc4ccccc4)[C@H](O)[C@H]3CCc3ccccc3)cc12 | 71 | 0.65
60 |  | O=C1N(Cc2ccc3ccccc3c2)[C@H](/C=C/c2ccccc2)[C@@H](O)[C@@H](Cc2ccccc2)N1Cc1ccc2ccccc2c1 |  | 280
61 |  | Nc1noc2ccc(CN3C(=O)N(Cc4ccc5onc(N)c5c4)[C@H](Cc4ccccc4)[C@H](O)[C@H]3CCc3ccccc3)cc12 | 132 | 0.41
62 |  | Nc1cccc(CN2C(=O)N(Cc3ccc4[nH]nc(N)c4c3)[C@H](CCc3ccccc3)[C@@H](O)[C@H]2Cc2ccccc2)c1 | 53 | 0.1
63 | 2250 | Nc1cccc(CN2C(=O)N(Cc3cccc(N)c3)[C@H](Cc3ccccc3)[C@H](O)[C@@H](O)[C@H]2Cc2ccccc2)c1 [MOZENAVIR] |  | 

Source: ChEMBL document CHEMBL1132197, “Stereospecific synthesis, structure-activity relationship, and oral bioavailability of tetrahydropyrimidin-2-one HIV protease inhibitors” (J Med Chem, 1999)
